pIC50: −log10 of the molar value. Converted amounts (≈) assume the structure as drawn. The source made the active and inactive calls. The rule behind the calls is not given here.

Experiment [1] relates to SGC-7901. The experiment can be described thus: Cytotoxicity against human SGC7901 after 48 hrs by MTT assay. It counts as functional, cell-based. The gist of the method:
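SGC-7901 cells were diluted to 3 × 10⁴ cells/mL and seeded at 100 µL per well, then held 24 h at 37 °C in 5% CO₂ before treatment. Samples at pre-set concentrations went into six wells each, with 5-fluorouracil as positive control and DMSO as negative control. Read-out was absorbance at 570 nm. Data are the mean ± SD of three experiments in triplicate. IC50 is the concentration at which 50% of cells survive.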

Experiment [2] addresses T1, Telomerase reverse transcriptase (Homo sapiens, UniProt O14746). The experiment can be described thus: Inhibition of human telomerase in human SGC7901 cells by TRAP assay.
The target of experiment [3] is T1, Telomerase reverse transcriptase. The experiment can be described thus: Inhibition of human telomerase in human SGC7901 cells at 0 to 60 uM by TRAP assay. The experiment is classed as cell-based. Conditions: SGC-7901. The gist of the method: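 Telomerase inhibition was measured by a modified TRAP assay using SGC-7901 cell extract. Compounds were tested across the stated concentration range. IC50 is the concentration giving 50% telomerase inhibition. Ethidium bromide served as reference control.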

For experiment [4], the target named is DNA polymerase I, thermostable (Thermus aquaticus) (UniProt P19821). The experiment can be described thus: Inhibition of Thermus aquaticus taq polymerase at 0 to 60 uM.
A short description of experiment [5]: Selectivity index, ratio of IC50 for taq polymerase to IC50 for human telomerase. The gist of the method:
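Selectivity index is the ratio of the concentration giving 50% Taq polymerase inhibition to the concentration giving 50% telomerase inhibition (modified TRAP, SGC-7901 cell extract).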

In experiment [6] the target is DNA polymerase I, thermostable (Thermus aquaticus, UniProt P19821). The experiment can be described thus: Inhibition of Thermus aquaticus taq polymerase.
Where [7] appears, read: Homo sapiens, SGC-7901, 48 h, read-out: IC50.

Chain of DNA polymerase I, thermostable (P19821 whole entry): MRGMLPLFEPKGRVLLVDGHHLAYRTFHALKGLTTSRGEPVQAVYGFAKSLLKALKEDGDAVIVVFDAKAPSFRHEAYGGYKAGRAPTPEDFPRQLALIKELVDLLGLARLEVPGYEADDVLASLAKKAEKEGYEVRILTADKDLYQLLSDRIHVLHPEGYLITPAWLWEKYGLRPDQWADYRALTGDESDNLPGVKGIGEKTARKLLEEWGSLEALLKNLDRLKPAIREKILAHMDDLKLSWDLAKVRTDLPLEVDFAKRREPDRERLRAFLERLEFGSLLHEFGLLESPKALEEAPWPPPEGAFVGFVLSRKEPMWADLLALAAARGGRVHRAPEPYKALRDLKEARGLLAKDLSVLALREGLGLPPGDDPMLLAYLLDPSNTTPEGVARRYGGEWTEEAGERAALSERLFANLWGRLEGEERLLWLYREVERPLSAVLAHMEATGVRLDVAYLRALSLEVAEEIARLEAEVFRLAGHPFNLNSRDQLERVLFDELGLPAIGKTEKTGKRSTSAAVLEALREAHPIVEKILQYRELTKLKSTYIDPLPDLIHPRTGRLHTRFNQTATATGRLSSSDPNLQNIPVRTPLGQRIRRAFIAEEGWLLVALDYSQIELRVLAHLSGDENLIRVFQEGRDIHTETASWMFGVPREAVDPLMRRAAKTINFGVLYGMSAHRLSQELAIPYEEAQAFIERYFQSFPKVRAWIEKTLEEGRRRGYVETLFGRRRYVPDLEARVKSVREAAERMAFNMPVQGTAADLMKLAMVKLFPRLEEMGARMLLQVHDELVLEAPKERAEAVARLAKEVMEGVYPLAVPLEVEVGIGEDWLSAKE
T1 sequence (O14746 whole entry): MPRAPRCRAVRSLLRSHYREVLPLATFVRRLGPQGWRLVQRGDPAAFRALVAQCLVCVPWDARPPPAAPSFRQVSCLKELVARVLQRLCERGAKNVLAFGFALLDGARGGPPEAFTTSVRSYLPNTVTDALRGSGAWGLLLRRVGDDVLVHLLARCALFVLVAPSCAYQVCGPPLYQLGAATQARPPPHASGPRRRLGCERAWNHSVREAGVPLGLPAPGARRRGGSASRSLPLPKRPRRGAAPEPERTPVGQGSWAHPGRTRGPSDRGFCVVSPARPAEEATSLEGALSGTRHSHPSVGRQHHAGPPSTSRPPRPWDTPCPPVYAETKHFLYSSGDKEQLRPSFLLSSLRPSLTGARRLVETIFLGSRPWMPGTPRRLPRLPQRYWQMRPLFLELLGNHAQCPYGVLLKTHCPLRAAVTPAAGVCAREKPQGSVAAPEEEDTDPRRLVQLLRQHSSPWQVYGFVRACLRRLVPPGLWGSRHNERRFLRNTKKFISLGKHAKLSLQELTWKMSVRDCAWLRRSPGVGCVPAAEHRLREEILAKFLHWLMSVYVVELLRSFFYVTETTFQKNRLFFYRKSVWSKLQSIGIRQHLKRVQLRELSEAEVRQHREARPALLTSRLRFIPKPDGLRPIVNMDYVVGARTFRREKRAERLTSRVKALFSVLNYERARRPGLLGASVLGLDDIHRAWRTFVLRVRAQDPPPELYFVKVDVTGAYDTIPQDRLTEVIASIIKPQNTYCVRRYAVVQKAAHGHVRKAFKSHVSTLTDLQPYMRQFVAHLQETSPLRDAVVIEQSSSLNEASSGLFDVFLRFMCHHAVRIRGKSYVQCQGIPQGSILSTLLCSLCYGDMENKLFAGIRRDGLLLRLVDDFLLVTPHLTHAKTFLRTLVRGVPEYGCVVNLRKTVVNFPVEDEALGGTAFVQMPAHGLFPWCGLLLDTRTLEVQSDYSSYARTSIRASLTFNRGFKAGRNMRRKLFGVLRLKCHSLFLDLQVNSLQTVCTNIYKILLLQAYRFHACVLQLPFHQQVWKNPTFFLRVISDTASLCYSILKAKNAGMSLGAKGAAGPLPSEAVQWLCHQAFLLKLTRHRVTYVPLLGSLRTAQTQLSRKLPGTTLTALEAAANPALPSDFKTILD
Chain of DNA polymerase I, thermostable (Thermus aquaticus) (P19821 whole entry): as the sequence (P19821 whole entry) above

As to `CC(=O)N1N=C(C)CC1c1ccc(OCc2ccc(Cl)nc2)cc1` (stereo unspecified), the IC50 entry in experiment [1] (sgc-7901) is listed as “Not Active”. This molecule also gave a pIC50 in experiment [2] of 4.33.

As to `COc1ccc(-c2oc3ccccc3c(=O)c2OCc2ccc(Cl)nc2)cc1`, the 50% inhibitory concentration (IC50) entry in experiment [1] (sgc-7901) is given as “Not Active”. The inhibition result in experiment [3] and in experiment [4] was “inactive” throughout.

On to `O=c1cc(-c2ccc(OCc3ccc(Cl)nc3)cc2)oc2cc(OCc3ccc(Cl)nc3)ccc12`, for which, in experiment [1] (setting [7]), the IC50 is 18.4 µg/mL (≈ 36.5 µM). Besides, the Ratio IC50 in experiment [5] is 1.6. In addition, the figures for the pIC50 in experiment [2] and in experiment [6] were 5.52 and 5.30, respectively.

In the case of `CC(=O)N1N=C(C)CC1c1ccccc1OCc1ccc(Cl)nc1` (stereo unspecified), the IC50 entry in experiment [1] (sgc-7901) is reported as “Not Active”. In addition, in experiment [3], the inhibition entry is “inactive”. In experiment [6], this molecule had a negative-log IC50 (pIC50) of 4.27.

For the molecule `O=c1cc(-c2ccccc2)oc2cc(OCc3ccc(Cl)nc3)cc(O)c12`, the IC50 result in experiment [1] (sgc-7901) is recorded as “Not Active”. For the same molecule, the Ratio IC50 in experiment [5] was found to be 1.3. In addition, the pIC50 is 4.68 in experiment [2] and 4.56 in experiment [6].

Turning to `O=c1cc(-c2ccc(OCc3ccc(Cl)nc3)cc2)oc2cc(O)cc(O)c12`, the IC50 in experiment [1] (setting [7]) turned out to be 25.9 µg/mL (≈ 65.5 µM). Besides, the Ratio IC50 in experiment [5] was determined as 1.9. Moreover, the pIC50 was 5.46 in experiment [2] and 5.17 in experiment [6].

For the molecule `COc1ccc(-c2cc(=O)c3ccc(OCc4ccc(Cl)nc4)cc3o2)cc1`, the IC50 in experiment [1] (setting [7]) was 35.2 µg/mL (≈ 89.3 µM). The Ratio IC50 in experiment [5] came out at 2.1. For the same molecule, the pIC50 in experiment [2] is 5.51; in experiment [6], 5.19.

Regarding `O=c1[nH]cc(F)c(=O)[nH]1` [FLUOROURACIL], the IC50 in experiment [1] (setting [7]) was determined as 7.38 µg/mL (≈ 56.7 µM).

In the case of `O=c1c(OCc2ccc(Cl)nc2)c(-c2ccccc2)oc2ccccc12`, the IC50 result in experiment [1] (sgc-7901) was “Not Active”. Also, the inhibition entry in experiment [3] and in experiment [4] was “inactive” in each case.

Turning to `O=c1cc(-c2ccc(OCc3ccc(Cl)nc3)cc2)oc2cc(OCc3ccc(Cl)nc3)cc(O)c12`, the IC50 in experiment [1] (setting [7]) was 22.3 µg/mL (≈ 42.7 µM). Further, in experiment [5], the Ratio IC50 was 2.5. The results for the pIC50 in experiment [2] and in experiment [6] were 6.10 and 5.70, respectively.

Turning to `COc1ccc(-c2coc3cc(OCc4ccc(Cl)nc4)ccc3c2=O)cc1`, the IC50 in experiment [1] (setting [7]) worked out at 31.9 µg/mL (≈ 81.1 µM). Further, the Ratio IC50 in experiment [5] is 3. For the same molecule, the pIC50 in experiment [2] was 5.60; in experiment [6], 5.12.

The values above are taken from ChEMBL document CHEMBL1177815, “Synthesis and molecular docking studies of novel 2-chloro-pyridine derivatives containing flavone moieties as potential antitumor agents” (Bioorg Med Chem Lett, 2010).
